Data from PMC10448436 (Journal of medicinal chemistry, 2022).
Each block holds one molecule with its values, some of them ahead of it.

Columns and labels:
Shake-flask logD7.4 = type: physicochemical; conditions: pH 7.4
[1] = target: DOR (delta opioid receptor) (Homo sapiens, UniProt P41143); assay: Off-target counter screen at 10 μM; type: binding; conditions: read-out: target inhibition, DOR
5-HT1A = target: T1, 5-HT1A (Homo sapiens, UniProt P08908); assay: Off-target counter screen at 10 μM; type: binding; conditions: read-out: target inhibition, 5-HT1A
T1 sequence (P08908 1-422): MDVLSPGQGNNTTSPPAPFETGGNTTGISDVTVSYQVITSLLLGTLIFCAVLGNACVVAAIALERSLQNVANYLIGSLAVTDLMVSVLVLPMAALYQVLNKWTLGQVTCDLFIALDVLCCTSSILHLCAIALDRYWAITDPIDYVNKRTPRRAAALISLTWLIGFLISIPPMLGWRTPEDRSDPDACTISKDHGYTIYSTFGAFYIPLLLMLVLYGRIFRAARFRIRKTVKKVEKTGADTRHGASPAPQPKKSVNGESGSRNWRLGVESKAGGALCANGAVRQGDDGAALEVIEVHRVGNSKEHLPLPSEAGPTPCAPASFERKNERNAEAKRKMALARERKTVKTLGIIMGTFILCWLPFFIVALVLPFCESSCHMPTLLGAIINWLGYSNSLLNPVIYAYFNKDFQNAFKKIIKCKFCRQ

5-HT1A, Alpha2C and DOR = assay: Follow-up binding assays, selectivity towards TARP γ−8; conditions: follow-up 5-HT1A
Alpha2C = target: T2, Alpha2C (Homo sapiens, UniProt P18825); assay: Off-target counter screen at 10 μM; type: binding; conditions: read-out: target inhibition, Alpha2C
T2 sequence (P18825 1-462): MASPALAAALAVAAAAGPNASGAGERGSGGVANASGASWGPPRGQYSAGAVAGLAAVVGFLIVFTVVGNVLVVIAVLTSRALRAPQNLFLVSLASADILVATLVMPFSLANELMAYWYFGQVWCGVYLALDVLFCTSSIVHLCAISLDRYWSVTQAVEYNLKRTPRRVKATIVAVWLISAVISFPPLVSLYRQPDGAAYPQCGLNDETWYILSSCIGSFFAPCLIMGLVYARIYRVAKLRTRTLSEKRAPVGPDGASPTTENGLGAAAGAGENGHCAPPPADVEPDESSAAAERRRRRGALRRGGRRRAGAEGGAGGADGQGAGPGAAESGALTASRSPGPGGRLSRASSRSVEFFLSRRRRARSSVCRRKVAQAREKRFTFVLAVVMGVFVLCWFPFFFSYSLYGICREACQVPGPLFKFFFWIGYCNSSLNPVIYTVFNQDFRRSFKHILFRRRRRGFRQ

[2] = test system: ionotropic glutamate receptors (iGluR); assay: Off-target counter screen at 10 μM; type: binding
TARP γ−8 [3] = target: T3, TARP γ−8 (Rattus norvegicus, UniProt Q8VHW5); assay: PET imaging in rat brain; type: in vivo, Sprague-Dawley rats
T3 sequence (Q8VHW5 1-421): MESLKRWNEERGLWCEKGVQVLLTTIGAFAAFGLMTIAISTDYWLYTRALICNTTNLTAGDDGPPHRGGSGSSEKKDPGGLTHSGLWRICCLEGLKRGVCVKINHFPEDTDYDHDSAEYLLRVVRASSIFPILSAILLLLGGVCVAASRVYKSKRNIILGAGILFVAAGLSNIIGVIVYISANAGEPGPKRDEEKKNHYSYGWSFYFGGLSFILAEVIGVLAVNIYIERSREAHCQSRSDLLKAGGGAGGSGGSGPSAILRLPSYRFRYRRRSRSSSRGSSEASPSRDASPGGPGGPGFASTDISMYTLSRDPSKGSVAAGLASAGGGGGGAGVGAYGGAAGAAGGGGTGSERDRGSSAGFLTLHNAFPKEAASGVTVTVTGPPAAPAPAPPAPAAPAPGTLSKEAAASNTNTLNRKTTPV
In short: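 Male Sprague-Dawley rats (210−230 g) were kept under 1–2% isoflurane. The 11C-labelled test compound was injected via tail-vein catheter (38.5 ± 2.8 MBq, 0.3 ± 0.2 nmol), followed by a dynamic 3D PET scan for 60 min, co-registered to an MR template. Decay-corrected data were expressed as SUV, and BPND maps were derived by SRTM. Mean ± SD, n = 3.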

TARP γ−8 [4] = target: T3, TARP γ−8; assay: In vitro autoradiography on rat brain sections; type: binding
In short: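 Frozen rat brain sections (stored −80 °C) were pre-incubated in 50 mM Tris-HCl for 20 min at ambient temperature, then incubated with the 11C-labelled test compound. For blocking, unlabelled inhibitor (1 μM) was added to the incubation solution beforehand. Sections were washed three times in ice-cold buffer, dipped 10 s in cold water, cold-air dried and exposed to imaging plates. ROI radioactivity was read as PSL/mm2.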

[5] = In vitro stability of the formulated radioligand; type: physicochemical
In short: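 After HPLC purification, the radiotracer fraction was collected into Tween 80 and ethanol, evaporated and redissolved in 5 mL sterile normal saline. It was then passed through a 0.22 μm filter. The formulated solution was checked for radiolysis up to 90 min.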

[6] = tracer [11C]15, pretreatment with JNJ-55511118 (1 mg/kg), rat
[7] = tracer [11C]8, blocking with 8 (1 μM)

DOR (delta opioid receptor), sequence (P41143 whole entry): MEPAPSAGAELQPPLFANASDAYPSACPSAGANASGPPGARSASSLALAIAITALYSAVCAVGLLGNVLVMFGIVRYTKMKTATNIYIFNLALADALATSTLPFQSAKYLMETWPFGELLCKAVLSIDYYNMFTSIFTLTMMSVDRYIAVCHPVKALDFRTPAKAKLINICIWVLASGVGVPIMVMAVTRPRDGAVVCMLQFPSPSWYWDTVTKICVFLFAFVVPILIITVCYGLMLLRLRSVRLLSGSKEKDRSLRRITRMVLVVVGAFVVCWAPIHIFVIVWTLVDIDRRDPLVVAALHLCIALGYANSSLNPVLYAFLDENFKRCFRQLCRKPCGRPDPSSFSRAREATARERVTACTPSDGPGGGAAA

logD (Shake-flask logD7.4): 2.3 ± 0.06
Compound: Cc1ccc2nc(C3CCC3)n(-c3ccc4[nH]c(=O)sc4c3)c2n1 [Compound 8, 6-(2-Cyclobutyl-5-methyl-3H-imidazo[4,5-b]pyridin-3-yl)benzo[d]thiazol-2(3H)-one]

inhibition at 10 µM [1]: > 50% | inhibition at 10 µM (5-HT1A): > 50% | selectivity towards TARP γ−8 among any other tested CNS targets (5-HT1A, Alpha2C and DOR): greater than 750 fold | logD (Shake-flask logD7.4): 2.5 ± 0.01 | inhibition at 10 µM (Alpha2C): > 50% | interaction with related iGlu receptor family [2]: no substantial interaction
Compound: Cc1ccc2nc(C3CCC3)n(-c3ccc4[nH]ncc4c3)c2n1 [Compound 15, 2-Cyclobutyl-3-(1H-indazol-5-yl)-5-methyl-3H-imidazo[4,5-b]pyridine]

reduction of BPND values (TARP γ−8 [3]; [6]): 66–81% | reduction of radioactivity uptake in hippocampus based on AUC (TARP γ−8 [3]; [6]): 35–47% | reduction of uptake in hippocampus (TARP γ−8 [4]; tracer [11C]15, blocking with JNJ-55511118 (1 μM)): 77%
Compound: O=c1[nH]c2ccc(-c3c(Cl)cccc3OC(F)(F)F)cc2[nH]1 [JNJ-55511118, reference compound]

radiolysis in the formulated solution ([5]; up to 90 min): no radiolysis was observed | in vitro stability ([5]; up to 90 min after formulation): > 95% | maximum SUV in the brain (TARP γ−8 [3]; at 2.5 min, baseline, rat): 0.4 | change of bound radioactivity in cerebellum (reference region) (TARP γ−8 [4]; [7]): no notable change | reduction of bound radioactivity in hippocampus (TARP γ−8 [4]; [7]): 83%
Compound: [11CH3]c1ccc2nc(C3CCC3)n(-c3ccc4[nH]c(=O)sc4c3)c2n1 [[^11C]8, 6-(2-cyclobutyl-5-[^11C]methyl-3H-imidazo[4,5-b]pyridin-3-yl)benzo[d]thiazol-2(3H)-one]
blood brain barrier penetration (TARP γ−8 [3]; rat PET, baseline): failed to penetrate the blood brain barrier
